Test results: ChEMBL document CHEMBL1154334, “Effect of the structure of adenosine mimic of bisubstrate-analog inhibitors on their activity towards basophilic protein kinases” (Bioorg Med Chem Lett, 2009)
Where a SMILES comes first, the peptide text is derived from it. [ ]: non-standard residue; d: D form. The star is where a group is joined. X1 = Nc1nccc(-c2ccc(C(=O)*)s2)n1; Ahx = NCCCCCC(=O)O

Experiments:
[1] = molecular target: Calcium/calmodulin-dependent protein kinase type II subunit alpha (Homo sapiens) (UniProt Q9UQM7); experiment: Inhibition of CaMK2alpha at 100 nM relative to control
In short: (§1)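 Kinase panel screen with inhibitor at 100 nM and ATP at about the Km of each kinase. Activity is given as percent inhibition relative to control incubations with the inhibitor omitted. Values are means of duplicate determinations, with the spread reported as the difference between duplicates.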

[2] = molecular target: Ribosomal protein S6 kinase alpha-3 (Homo sapiens) (UniProt P51812); experiment: Inhibition of RSK2 at 100 nM relative to control; in short: as §1
[3] = molecular target: Ribosomal protein S6 kinase alpha-5 (Homo sapiens) (UniProt O75582); experiment: Inhibition of MSK1 at 100 nM relative to control; in short: as §1
[4] = molecular target: Ribosomal protein S6 kinase alpha-2 (Homo sapiens) (UniProt Q15349); experiment: Inhibition of RSK3 at 100 nM relative to control
In short: (§2)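 Kinase panel screen with the inhibitor at 100 nM and ATP at a concentration of about Km for each kinase. Activity was expressed as percent inhibition relative to control incubations that lacked inhibitor. Values are means of duplicate determinations, and the difference between the duplicates is also reported.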

[5] = molecular target: Serine/threonine-protein kinase Sgk2 (Homo sapiens) (UniProt Q9HBY8); experiment: Inhibition of SGK2 at 100 nM relative to control; in short: as §2
[6] = molecular target: Calcium/calmodulin-dependent protein kinase type II subunit beta (Homo sapiens) (UniProt Q13554); experiment: Inhibition of CaMK2beta at 100 nM relative to control; in short: as §1
[7] = molecular target: Protein kinase C alpha type (Homo sapiens) (UniProt P17252); experiment: Inhibition of PKCalpha at 100 nM relative to control; in short: as §1
[8] = molecular target: Protein kinase C epsilon type (Homo sapiens) (UniProt Q02156); experiment: Inhibition of PKCepsilon at 100 nM relative to control; in short: as §1
[9] = molecular target: Protein kinase C beta type (Homo sapiens) (UniProt P05771); experiment: Inhibition of PKCbeta2 at 100 nM relative to control; in short: as §1
[10] = molecular target: RAC-gamma serine/threonine-protein kinase (Homo sapiens, UniProt Q9Y243); experiment: Inhibition of PKBgamma at 100 nM relative to control; in short: as §1
[11] = molecular target: Protein kinase C gamma type (Homo sapiens) (UniProt P05129); experiment: Inhibition of PKCgamma at 100 nM relative to control; in short: as §1
[12] = molecular target: cAMP-dependent protein kinase catalytic subunit PRKX (Homo sapiens) (UniProt P51817); experiment: Inhibition of PRKX at 100 nM relative to control; in short: as §1
[13] = molecular target: RAC-alpha serine/threonine-protein kinase (Homo sapiens) (UniProt P31749); experiment: Inhibition of PKBalpha at 100 nM relative to control; in short: as §1
[14] = molecular target: Rho-associated protein kinase 1 (Homo sapiens) (UniProt Q13464); experiment: Inhibition of ROCK1 at 100 nM relative to control; in short: as §1
[15] = molecular target: Serine/threonine-protein kinase D1 (Homo sapiens) (UniProt Q15139); experiment: Inhibition of PKCmu at 100 nM relative to control; in short: as §1
[16] = Inhibition of PKG1 at 100 nM relative to control; in short: as §1
[17] = molecular target: cGMP-dependent protein kinase 2 (Homo sapiens) (UniProt Q13237); experiment: Inhibition of PKG2 at 100 nM relative to control; in short: as §1
[18] = molecular target: Protein kinase C eta type (Homo sapiens) (UniProt P24723); experiment: Inhibition of PKCeta at 100 nM relative to control; in short: as §1
[19] = molecular target: Glycogen synthase kinase-3 alpha (Homo sapiens) (UniProt P49840); experiment: Inhibition of GSK3alpha at 100 nM relative to control; in short: as §1
[20] = molecular target: Serine/threonine-protein kinase D2 (Homo sapiens) (UniProt Q9BZL6); experiment: Inhibition of PKD2 at 100 nM relative to control; in short: as §1
[21] = molecular target: Cyclin-dependent kinase 2/cyclin A (Homo sapiens) (UniProt P24941+P20248+P78396); experiment: Inhibition of CDK2/cyclin A at 100 nM relative to control; format: protein-complex assay; in short: as §1
[22] = molecular target: AMP-activated protein kinase (AMPK) alpha-1/beta-1/gamma-1 (Homo sapiens) (UniProt P54619+Q9Y478+Q13131); experiment: Inhibition of AMPK alpha-1/beta-1/gamma-1 at 100 nM relative to control; format: protein-complex assay; in short: as §1
[23] = molecular target: Maternal embryonic leucine zipper kinase (Homo sapiens) (UniProt Q14680); experiment: Inhibition of MELK at 100 nM relative to control; in short: as §1
[24] = molecular target: Serine/threonine-protein kinase Sgk1 (Homo sapiens) (UniProt O00141); experiment: Inhibition of SGK1 at 100 nM relative to control; in short: as §2
[25] = molecular target: Protein kinase C theta type (Homo sapiens) (UniProt Q04759); experiment: Inhibition of PKCtheta at 100 nM relative to control; in short: as §1
[26] = molecular target: Protein kinase C beta type (Homo sapiens) (UniProt P05771); experiment: Inhibition of PKCbeta1 at 100 nM relative to control; in short: as §1
[27] = molecular target: Serine/threonine-protein kinase D3 (Homo sapiens) (UniProt O94806); experiment: Inhibition of PKD3 at 100 nM relative to control; in short: as §1
[28] = molecular target: Serine/threonine-protein kinase PAK 4 (Homo sapiens) (UniProt O96013); experiment: Inhibition of PAK4 at 100 nM relative to control; in short: as §1
[29] = molecular target: Ribosomal protein S6 kinase alpha-1 (Homo sapiens) (UniProt Q15418); experiment: Inhibition of RSK1 at 100 nM relative to control; in short: as §1
[30] = molecular target: Death-associated protein kinase 3 (Homo sapiens) (UniProt O43293); experiment: Inhibition of DAPK3 at 100 nM relative to control; in short: as §1
[31] = molecular target: Serine/threonine-protein kinase pim-1 (Homo sapiens) (UniProt P11309); experiment: Inhibition of PIM1 at 100 nM relative to control; in short: as §1
[32] = molecular target: Glycogen synthase kinase-3 beta (Homo sapiens) (UniProt P49841); experiment: Inhibition of GSK3-beta at 100 nM relative to control; in short: as §1
[33] = molecular target: Protein kinase C delta type (Homo sapiens) (UniProt Q05655); experiment: Inhibition of PKCdelta at 100 nM relative to control; in short: as §1
[34] = molecular target: Serine/threonine-protein kinase Chk1 (Homo sapiens) (UniProt O14757); experiment: Inhibition of CHK1 at 100 nM relative to control; in short: as §1
[35] = molecular target: Ribosomal protein S6 kinase alpha-4 (Homo sapiens) (UniProt O75676); experiment: Inhibition of MSK2 at 100 nM relative to control; in short: as §1
[36] = molecular target: Serine/threonine-protein kinase PAK 6 (Homo sapiens) (UniProt Q9NQU5); experiment: Inhibition of PAK6 at 100 nM relative to control; in short: as §1
[37] = molecular target: Serine/threonine-protein kinase Chk2 (Homo sapiens) (UniProt O96017); experiment: Inhibition of CHK2 at 100 nM relative to control; in short: as §1
[38] = molecular target: Ribosomal protein S6 kinase beta-1 (Homo sapiens) (UniProt P23443); experiment: Inhibition of p70S6 at 100 nM relative to control; in short: as §2
[39] = molecular target: cAMP-dependent protein kinase catalytic subunit alpha (Homo sapiens, UniProt P17612); experiment: Inhibition of PKA Calpha at 100 nM relative to control; in short: as §1
[40] = molecular target: 3-phosphoinositide-dependent protein kinase 1 (Homo sapiens) (UniProt O15530); experiment: Inhibition of PDK1 at 100 nM relative to control
[41] = molecular target: Serine/threonine-protein kinase PAK 3 (Homo sapiens) (UniProt O75914); experiment: Inhibition of PAK3 at 100 nM relative to control; in short: as §1
[42] = molecular target: Calcium/calmodulin-dependent protein kinase type 1D (Homo sapiens) (UniProt Q8IU85); experiment: Inhibition of CaMK 1delta at 100 nM relative to control; in short: as §1
[43] = molecular target: Protein kinase C iota type (Homo sapiens) (UniProt P41743); experiment: Inhibition of PKCiota at 100 nM relative to control; in short: as §1
[44] = molecular target: RAC-beta serine/threonine-protein kinase (Homo sapiens) (UniProt P31751); experiment: Inhibition of PKBbeta at 100 nM relative to control; in short: as §1
[45] = molecular target: Rho-associated protein kinase 2 (Homo sapiens, UniProt O75116); experiment: Inhibition of ROCK2 at 100 nM relative to control; in short: as §1
[46] = molecular target: Protein kinase C zeta type (Homo sapiens) (UniProt Q05513); experiment: Inhibition of PKCzeta at 100 nM relative to control; in short: as §1
[47] = molecular target: Aurora kinase A (Homo sapiens) (UniProt O14965); experiment: Inhibition of Aurora A at 100 nM relative to control; in short: as §1
[48] = molecular target: Proto-oncogene tyrosine-protein kinase Src (Homo sapiens) (UniProt P12931); experiment: Inhibition of SRC at 100 nM relative to control; in short: as §2
[49] = molecular target: Serine/threonine-protein kinase pim-2 (Homo sapiens) (UniProt Q9P1W9); experiment: Inhibition of PIM2 at 100 nM relative to control; in short: as §1

Chain of Protein kinase C beta type (Homo sapiens) (P05771 2-671 limits assumed): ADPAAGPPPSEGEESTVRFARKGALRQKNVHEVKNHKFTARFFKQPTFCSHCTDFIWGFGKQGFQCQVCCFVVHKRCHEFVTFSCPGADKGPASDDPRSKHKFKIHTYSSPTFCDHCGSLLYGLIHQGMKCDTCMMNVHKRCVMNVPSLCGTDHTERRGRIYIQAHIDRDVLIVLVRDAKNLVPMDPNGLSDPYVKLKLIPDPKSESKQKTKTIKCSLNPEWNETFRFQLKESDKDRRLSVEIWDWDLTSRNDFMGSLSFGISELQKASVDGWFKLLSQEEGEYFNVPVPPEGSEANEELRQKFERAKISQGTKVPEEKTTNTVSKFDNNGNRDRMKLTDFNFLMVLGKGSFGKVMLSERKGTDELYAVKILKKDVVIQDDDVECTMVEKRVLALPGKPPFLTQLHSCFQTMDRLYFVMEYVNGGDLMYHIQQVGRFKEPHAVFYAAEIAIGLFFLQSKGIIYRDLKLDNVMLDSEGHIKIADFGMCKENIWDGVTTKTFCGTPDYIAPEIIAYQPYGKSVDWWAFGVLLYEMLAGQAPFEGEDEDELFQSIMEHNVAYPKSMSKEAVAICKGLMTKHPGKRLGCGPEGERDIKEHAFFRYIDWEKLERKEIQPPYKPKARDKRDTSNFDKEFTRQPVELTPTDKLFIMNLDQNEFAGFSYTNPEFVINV
Chain of Ribosomal protein S6 kinase alpha-5 (Homo sapiens) (O75582 whole entry, looked up): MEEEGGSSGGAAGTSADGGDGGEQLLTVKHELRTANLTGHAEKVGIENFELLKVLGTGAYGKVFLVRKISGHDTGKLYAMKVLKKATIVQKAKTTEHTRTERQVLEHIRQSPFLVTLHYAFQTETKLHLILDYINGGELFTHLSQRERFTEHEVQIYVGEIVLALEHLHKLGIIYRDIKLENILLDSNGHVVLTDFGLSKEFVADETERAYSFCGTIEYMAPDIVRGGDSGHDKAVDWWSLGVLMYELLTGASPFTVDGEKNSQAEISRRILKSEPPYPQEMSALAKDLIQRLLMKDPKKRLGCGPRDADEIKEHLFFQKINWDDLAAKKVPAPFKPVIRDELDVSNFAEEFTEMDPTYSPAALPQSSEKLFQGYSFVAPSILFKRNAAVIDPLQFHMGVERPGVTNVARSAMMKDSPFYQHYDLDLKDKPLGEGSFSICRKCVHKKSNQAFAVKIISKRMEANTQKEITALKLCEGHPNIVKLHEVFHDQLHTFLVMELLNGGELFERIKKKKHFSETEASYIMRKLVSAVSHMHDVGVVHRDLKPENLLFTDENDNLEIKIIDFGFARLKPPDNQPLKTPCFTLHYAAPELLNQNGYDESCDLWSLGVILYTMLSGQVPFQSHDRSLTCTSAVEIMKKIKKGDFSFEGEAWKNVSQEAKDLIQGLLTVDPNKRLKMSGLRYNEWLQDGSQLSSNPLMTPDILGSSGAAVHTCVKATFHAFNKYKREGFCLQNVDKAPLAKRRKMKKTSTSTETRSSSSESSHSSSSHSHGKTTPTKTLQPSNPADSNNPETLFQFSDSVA
Chain of Serine/threonine-protein kinase pim-1 (Homo sapiens) (P11309 whole entry, looked up): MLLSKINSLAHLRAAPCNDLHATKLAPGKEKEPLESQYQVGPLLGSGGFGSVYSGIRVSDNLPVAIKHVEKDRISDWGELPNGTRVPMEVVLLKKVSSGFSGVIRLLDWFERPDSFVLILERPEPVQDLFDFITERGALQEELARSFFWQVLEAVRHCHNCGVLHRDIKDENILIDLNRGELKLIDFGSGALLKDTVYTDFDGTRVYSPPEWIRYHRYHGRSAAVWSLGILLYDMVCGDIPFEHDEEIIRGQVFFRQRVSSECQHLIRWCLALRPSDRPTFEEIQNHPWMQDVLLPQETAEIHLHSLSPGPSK
Chain of AMP-activated protein kinase (AMPK) alpha-1/beta-1/gamma-1 (Homo sapiens) (P54619 whole entry): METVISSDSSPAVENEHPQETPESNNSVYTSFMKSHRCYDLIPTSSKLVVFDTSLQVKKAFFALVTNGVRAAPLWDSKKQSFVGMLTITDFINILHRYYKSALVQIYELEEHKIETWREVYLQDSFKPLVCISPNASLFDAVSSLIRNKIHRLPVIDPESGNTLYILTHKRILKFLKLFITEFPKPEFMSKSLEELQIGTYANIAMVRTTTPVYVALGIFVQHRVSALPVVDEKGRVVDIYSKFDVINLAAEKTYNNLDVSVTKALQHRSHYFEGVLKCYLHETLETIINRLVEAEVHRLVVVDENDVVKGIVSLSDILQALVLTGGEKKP
Chain of AMP-activated protein kinase (AMPK) alpha-1/beta-1/gamma-1 (Homo sapiens) (Q13131 whole entry partner): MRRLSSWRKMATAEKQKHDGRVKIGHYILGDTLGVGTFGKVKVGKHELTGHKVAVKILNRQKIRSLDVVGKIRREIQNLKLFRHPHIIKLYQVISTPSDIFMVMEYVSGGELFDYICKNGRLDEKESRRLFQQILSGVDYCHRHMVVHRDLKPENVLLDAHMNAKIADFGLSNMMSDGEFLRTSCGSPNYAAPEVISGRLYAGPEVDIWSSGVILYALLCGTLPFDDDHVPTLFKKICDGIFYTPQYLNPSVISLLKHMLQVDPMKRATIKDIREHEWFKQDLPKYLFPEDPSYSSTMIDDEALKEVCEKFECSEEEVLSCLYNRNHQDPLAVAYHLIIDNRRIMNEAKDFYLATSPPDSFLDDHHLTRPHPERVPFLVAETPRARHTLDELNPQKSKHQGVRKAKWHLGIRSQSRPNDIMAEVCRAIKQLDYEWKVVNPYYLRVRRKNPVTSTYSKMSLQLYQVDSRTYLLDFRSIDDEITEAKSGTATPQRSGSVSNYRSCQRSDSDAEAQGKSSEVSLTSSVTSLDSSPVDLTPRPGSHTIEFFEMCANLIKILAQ
Chain of AMP-activated protein kinase (AMPK) alpha-1/beta-1/gamma-1 (Homo sapiens) (Q9Y478 2-270 partner limits assumed): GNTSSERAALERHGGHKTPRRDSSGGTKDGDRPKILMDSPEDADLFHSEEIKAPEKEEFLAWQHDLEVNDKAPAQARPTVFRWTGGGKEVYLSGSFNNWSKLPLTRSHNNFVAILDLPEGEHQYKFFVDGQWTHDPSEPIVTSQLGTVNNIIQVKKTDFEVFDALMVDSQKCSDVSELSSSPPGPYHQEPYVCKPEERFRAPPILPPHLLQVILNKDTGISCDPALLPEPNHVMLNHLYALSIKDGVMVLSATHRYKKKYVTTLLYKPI
Chain of Rho-associated protein kinase 2 (O75116 whole entry, looked up): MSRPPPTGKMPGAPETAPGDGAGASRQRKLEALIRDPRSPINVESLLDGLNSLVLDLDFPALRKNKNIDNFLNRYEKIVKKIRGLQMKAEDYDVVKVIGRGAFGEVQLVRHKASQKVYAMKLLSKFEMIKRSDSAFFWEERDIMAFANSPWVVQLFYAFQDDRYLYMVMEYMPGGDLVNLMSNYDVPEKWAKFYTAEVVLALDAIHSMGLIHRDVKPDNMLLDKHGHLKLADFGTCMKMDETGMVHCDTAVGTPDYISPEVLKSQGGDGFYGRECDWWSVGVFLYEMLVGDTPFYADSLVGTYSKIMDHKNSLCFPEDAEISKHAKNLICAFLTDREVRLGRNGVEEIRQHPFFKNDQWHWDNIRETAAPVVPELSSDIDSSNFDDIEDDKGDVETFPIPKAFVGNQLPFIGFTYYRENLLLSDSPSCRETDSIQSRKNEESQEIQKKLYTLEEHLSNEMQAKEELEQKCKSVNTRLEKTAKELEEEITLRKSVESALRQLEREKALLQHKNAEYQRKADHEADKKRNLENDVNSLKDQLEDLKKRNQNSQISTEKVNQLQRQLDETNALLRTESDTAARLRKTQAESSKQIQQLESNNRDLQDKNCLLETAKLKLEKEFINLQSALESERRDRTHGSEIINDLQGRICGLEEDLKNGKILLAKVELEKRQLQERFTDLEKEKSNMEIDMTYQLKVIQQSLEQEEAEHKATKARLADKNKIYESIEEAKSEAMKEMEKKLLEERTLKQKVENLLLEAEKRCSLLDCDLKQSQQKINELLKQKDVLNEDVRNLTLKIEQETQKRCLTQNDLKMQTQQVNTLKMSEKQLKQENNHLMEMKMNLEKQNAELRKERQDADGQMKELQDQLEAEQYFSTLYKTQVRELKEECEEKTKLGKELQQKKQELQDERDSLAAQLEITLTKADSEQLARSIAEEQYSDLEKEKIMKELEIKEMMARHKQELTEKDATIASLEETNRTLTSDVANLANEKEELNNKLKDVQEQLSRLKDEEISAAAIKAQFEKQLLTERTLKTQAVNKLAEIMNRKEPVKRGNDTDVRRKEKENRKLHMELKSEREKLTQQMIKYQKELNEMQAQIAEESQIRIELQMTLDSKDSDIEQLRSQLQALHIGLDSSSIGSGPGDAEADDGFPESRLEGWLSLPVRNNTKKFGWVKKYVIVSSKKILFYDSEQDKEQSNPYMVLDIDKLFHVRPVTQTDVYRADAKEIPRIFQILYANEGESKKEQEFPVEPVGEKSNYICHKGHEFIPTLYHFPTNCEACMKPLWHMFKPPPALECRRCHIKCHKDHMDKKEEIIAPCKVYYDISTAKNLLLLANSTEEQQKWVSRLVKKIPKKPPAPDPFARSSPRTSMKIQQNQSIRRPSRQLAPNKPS

Compound: N=C(N)NCCC[C@@H](NC(=O)[C@@H](CCCNC(=N)N)NC(=O)[C@@H](CCCNC(=N)N)NC(=O)[C@@H](CCCNC(=N)N)NC(=O)[C@@H](CCCNC(=N)N)NC(=O)[C@@H](CCCNC(=N)N)NC(=O)CCCCCNC(=O)[C@@H](CCCCN)NC(=O)CCCCCNC(=O)c1ccc(-c2ccnc(N)n2)s1)C(N)=O ({X1-Ahx}-[dK][Ahx][dR][dR][dR][dR][dR][dR]-NH2)
- inhibition [1]: 10%
- inhibition [2]: 103%
- inhibition [3]: 112%
- inhibition [4]: 97%
- inhibition [5]: 91%
- inhibition [6]: 22%
- inhibition [7]: 92%
- inhibition [8]: 103%
- inhibition [9]: 104%
- inhibition [10]: 100%
- inhibition [11]: 108%
- inhibition [12]: 106%
- inhibition [13]: 97%
- inhibition [14]: 106%
- inhibition [15]: 93%
- inhibition [16]: 105%
- inhibition [17]: 78%
- inhibition [18]: 106%
- inhibition [19]: 8%
- inhibition [20]: 79%
- inhibition [21]: 6%
- inhibition [22]: 41%
- inhibition [23]: 83%
- inhibition [24]: 97%
- inhibition [25]: 91%
- inhibition [26]: 100%
- inhibition [27]: 90%
- inhibition [28]: 21%
- inhibition [29]: 97%
- inhibition [30]: 44%
- inhibition [31]: 97%
- inhibition [32]: 4%
- inhibition [33]: 97%
- inhibition [34]: 82%
- inhibition [35]: 112%
- inhibition [36]: 70%
- inhibition [37]: 33%
- inhibition [38]: 99%
- inhibition [39]: 104%
- inhibition [40]: 65%
- inhibition [41]: 69%
- inhibition [42]: 25%
- inhibition [43]: 24%
- inhibition [44]: 80%
- inhibition [45]: 106%
- inhibition [46]: 38%
- inhibition [47]: 46%
- inhibition [48]: 26%
- inhibition [49]: 95%
